In ChEMBL document CHEMBL3853279, “Tadehaginosides A-J, Phenylpropanoid Glucosides from Tadehagi triquetrum, Enhance Glucose Uptake via the Upregulation of PPARγ and GLUT-4 in C2C12 Myotubes” (J Nat Prod, 2016):
Active and inactive are the calls of the source. The rule behind the calls is not given here.

Experiments:
[1] = molecular target: T1, Peroxisome proliferator-activated receptor gamma (Mus musculus) (UniProt P37238); test: Transactivation of PPARgamma in mouse C2C12 cells assessed as increase in GLUT-4 mediated 2-NBDG uptake at 10 uM after 6 hrs by fluorescence assay; type: cell-based
T1 sequence (whole entry): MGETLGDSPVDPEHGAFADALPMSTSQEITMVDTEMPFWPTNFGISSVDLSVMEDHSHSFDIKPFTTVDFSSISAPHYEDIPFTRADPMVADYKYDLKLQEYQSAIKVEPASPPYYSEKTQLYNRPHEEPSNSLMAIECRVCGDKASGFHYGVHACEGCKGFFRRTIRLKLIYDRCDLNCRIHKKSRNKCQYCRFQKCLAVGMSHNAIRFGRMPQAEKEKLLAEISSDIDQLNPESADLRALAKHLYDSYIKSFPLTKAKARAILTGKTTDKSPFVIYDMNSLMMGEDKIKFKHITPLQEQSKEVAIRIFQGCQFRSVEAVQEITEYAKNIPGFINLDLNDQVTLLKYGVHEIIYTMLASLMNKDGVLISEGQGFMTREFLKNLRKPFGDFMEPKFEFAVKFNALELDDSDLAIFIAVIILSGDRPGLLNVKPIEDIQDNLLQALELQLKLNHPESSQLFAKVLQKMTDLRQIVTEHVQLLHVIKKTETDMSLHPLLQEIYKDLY
Procedure, shortened: (§1)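 Uptake was run in C2C12 myotubes (4 days in DMEM/1% FBS) kept in serum-free DMEM. 2-NBDG 10 μM and compound (DMSO solution) were added together for the stated time. Medium was then discarded, and cells were washed twice with PBS and scraped in ice-cold PBS. Cell-associated 2-NBDG was read by fluorescence at Ex/Em 475/550 nm, under basal or insulin-stimulated conditions.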

[2] = molecular target: T1, Peroxisome proliferator-activated receptor gamma (Mus musculus); test: Transactivation of PPARgamma in mouse C2C12 cells assessed as increase in GLUT-4 mediated 2-NBDG uptake at 4 hrs by fluorescence assay; type: cell-based; procedure, shortened: as §1
[3] = molecular target: T1, Peroxisome proliferator-activated receptor gamma (Mus musculus); test: Transactivation of PPARgamma in mouse C2C12 cells assessed as increase in GLUT-4 mediated 2-NBDG uptake at 5 to 20 uM at 4 hrs by fluorescence assay; type: cell-based; procedure, shortened: as §1
[4] = molecular target: T1, Peroxisome proliferator-activated receptor gamma (Mus musculus); test: Transactivation of PPARgamma in mouse C2C12 cells assessed as increase in GLUT-4 mediated insulin-induced 2-NBDG uptake at 4 hrs by fluorescence assay; type: cell-based; procedure, shortened: as §1
[5] = molecular target: T1, Peroxisome proliferator-activated receptor gamma (Mus musculus); test: Transactivation of PPARgamma in mouse C2C12 cells at 1 to 10 uM after 24 hrs by DR-1 luciferase reporter gene assay; type: cell-based
Procedure, shortened: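 C2C12 myotubes were transiently co-transfected with a DR-1 luciferase reporter and a PPARγ expression vector. Six hours after transfection, the medium was replaced with fresh medium containing the agonist. Luciferase activity was measured 24 h later by kit assay.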

[6] = molecular target: T1, Peroxisome proliferator-activated receptor gamma (Mus musculus); test: Transactivation of PPARgamma in mouse C2C12 cells assessed as increase in GLUT-4 mediated 2-NBDG uptake at 10 uM after 2 to 8 hrs by fluorescence assay; type: cell-based; procedure, shortened: as §1
Mus musculus = species: Mus musculus; test: Cytotoxicity against mouse C2C12 cells assessed as cell viability at 1 to 20 uM after 4 hrs by MTT assay; type: toxicity, cell-based; details: c2c12, 4 h
Procedure, shortened: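 C2C12 myoblasts differentiated to myotubes in DMEM with 1% FBS, changed daily for 4 days, then seeded in 96-well plates. Cells were exposed to test compound for 4 h, with digitonin 100 μg/mL as positive control. MTT reagent was added, then DMSO, and absorbance was read at 565 nm as viability.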

[7] = molecular target: T1, Peroxisome proliferator-activated receptor gamma (Mus musculus); test: Transactivation of PPARgamma in mouse C2C12 cells assessed as increase in GLUT-4 levels in at 1 to 10 uM after 6 hrs by ELISA; type: cell-based
Procedure, shortened: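 Myotubes were differentiated from C2C12 myoblasts over 4 days in DMEM plus 1% FBS, then treated 6 h in serum-free DMEM at 1 and 10 μM, with rosiglitazone 10 μM as reference. Cells were PBS-washed and lysed, and lysates were spun 20 min at 13000g, 4 °C. GLUT-4 in the supernatant was quantified by mouse GLUT-4 ELISA.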

| SMILES | Activity [1] | other results |
| --- | --- | --- |
| CC(=O)c1c(O)cc(O)cc1O[C@@H]1O[C@H](COC(=O)/C=C/c2ccc(O)cc2)[C@@H](O)[C@H](O)[C@H]1O | Active | – |
| O=C(OC[C@H]1O[C@@H](Oc2cc(O)cc(O)c2)[C@H](O)[C@@H](O)[C@@H]1O)[C@H]1[C@H](C(=O)OC[C@H]2O[C@@H](Oc3cc(O)cc(O)c3)[C@H](O)[C@@H](O)[C@@H]2O)[C@H](c2ccc(O)cc2)[C@H]1c1ccc(O)cc1 | Active | – |
| O=C(/C=C/c1ccc(O)cc1)OC[C@H]1O[C@@H](Oc2cc(O)cc(O)c2)[C@H](O)[C@@H](O)[C@@H]1O | Active | – |
| CC(=O)c1c(O)cc(O)cc1O[C@@H]1O[C@H](COC(=O)/C=C\c2ccc(O)cc2)[C@@H](O)[C@H](O)[C@H]1O | Active | – |
| O=C(OC[C@H]1O[C@@H](Oc2cc(O)cc(O)c2)[C@H](O)[C@@H](O)[C@@H]1O)[C@H]1[C@H](c2ccc(O)cc2)[C@H](C(=O)OC[C@H]2O[C@@H](Oc3cc(O)cc(O)c3)[C@H](O)[C@@H](O)[C@@H]2O)[C@H]1c1ccc(O)cc1 | Active | Activity [2]: Dose-dependent effect; Activity [3]: Active; Activity [4]: Dose-dependent effect; Activity [5]: Active; Activity [6]: Active; Activity (Mus musculus): Non-Toxic; Activity [7]: Active |
| O=C(/C=C/c1ccc(O)cc1)O[C@H]1[C@H](Oc2cc(O)cc(O)c2)O[C@H](CO)[C@@H](O)[C@@H]1O | Active | – |
| O=C(/C=C\c1ccc(O)cc1)O[C@H]1[C@H](Oc2cc(O)cc(O)c2)O[C@H](CO)[C@@H](O)[C@@H]1O | Active | – |
| O=C(/C=C/c1ccc(O)cc1)O[C@H]1[C@H](O)[C@@H](O)[C@H](Oc2cc(O)cc(O)c2)O[C@@H]1CO | Active | – |
| O=C(/C=C/c1ccc(O)cc1)O[C@@H]1[C@@H](O)[C@H](Oc2cc(O)cc(O)c2)O[C@H](CO)[C@H]1O | Active | – |
